Results published in paper PMC6585996 (Clinical Pharmacology in Drug Development, 2018).
Entries after “also recorded” stand apart in the source; their conditions may differ. Where two headings read alike, the source gives them in different places. Values belong to the molecule of their own block, whether it stands above or below them.

Legend:
[1] = 30 mg with a moderate-fat meal; ref Supplemental Data; cited from earlier work
[2] = 10‐ and 30‐mg doses, early prototype formulations; ref Supplemental Data; cited from earlier work
[3] = test system: serum albumin; conditions: cited from earlier work
[4] = Safety assessments in the phase 1 food-effect study; assay type: in vivo, human
[5] = cited from earlier work
[6] = test system: OATP; conditions: cited from earlier work
[7] = test system: uridine diphosphate glucuronosyltransferase (UGT)1A1, UGT1A9; conditions: forms glucuronic acid conjugates; minor contribution by UGT1A9; cited from earlier work
[8] = single-dose oral 30 mg, fasted conditions, cited from earlier work
[9] = cited from earlier work; remark: listed apart in the source
[10] = assay type: in vivo, human
Summary of the method: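 Healthy adults aged 18–65 years (≥50 kg, BMI 18.5–31.0 kg/m2) were randomised 1:1 to a two-period crossover. Each received a single oral 30 mg tablet after ≥10 h fasting or within 30 min of a high-fat meal (~53% fat, ~870 calories), with a 14-day washout. Plasma was sampled predose to 168 h and assayed by protein precipitation plus LC-MS/MS (LLOQ 25 ng/mL, ULOQ 25,000 ng/mL). Parameters were noncompartmental. GLS mean ratios (90% CI) came from a mixed-effects model with treatment and period as fixed effects and participant as random.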

[11] = test system: HIV‐1; conditions: cited from earlier work
[12] = coadministered rifampin; cited from earlier work
[13] = cited from earlier work; remark: listed apart in the source
[14] = cited from earlier work; remark: listed apart in the source
[15] = 30-mg single oral dose, high-fat meal, n = 21
[16] = Fasted State vs High‐Fat Meal, 30-mg single dose, n = 21
[17] = high-fat meal compared with fasting state, 30 mg oral

effect of high-fat meal on tmax and t1/2 ([10]; 30 mg oral, high-fat meal vs fasting): Neither tmax nor t1/2 was affected | CL/F, Mean (SD) ([10]; 30-mg single oral dose, fasted state, n = 21): 0.218 (0.0611) L/h | CL/F, Mean (SD) [10, 15]: 0.191 (0.0553) L/h | t1/2, Mean (SD) [10, 15]: 41.1 (6.57) h | peak concentration of the one participant excluded from PK analysis ([10]; 2 hours after dosing, fasting conditions, 30 mg oral): 0.0987 µg/mL | AUC0‐∞, GLS Mean Ratio (90% CI) [10, 16]: 1.14 (1.02‐1.28) | C24, GLS Mean Ratio (90% CI) [10, 16]: 1.17 (1.04‐1.30) | CL/F, GLS Mean Ratio (90% CI) [10, 16]: 0.875 (0.785‐0.977) | Cmax, GLS Mean Ratio (90% CI) [10, 16]: 1.14 (1.03‐1.27) | t1/2, GLS Mean Ratio (90% CI) [10, 16]: 0.997 (0.964‐1.03) | quantifiable predose concentrations ([10]; crossover periods, 14-day washout): < 5 % of their respective Cmax values | decrease in CL/F ([10]; high-fat meal compared with after fasting, 30 mg oral): 13% | increase in maximal drug concentration [10, 17]: 14% | increase in plasma area under the concentration‐time curve [10, 17]: 14% | half-life ([10]; human, plasma, po, 30 mg): 41.1 h
Structure (SMILES): C[C@H]1CO[C@@H]2Cn3cc(C(=O)NCc4ccc(F)cc4F)c(=O)c(O)c3C(=O)N12 [cabotegravir, Cabotegravir]
half‐life, geometric mean (95% confidence interval) [1]: 38.6 h | effect of a moderate-fat meal (30% fat, ∼670 calories) on PK [2]: did not significantly affect | binding to serum albumin [3]: highly bound | treatment‐emergent laboratory abnormalities ([4]; grade 2 hypoglycemia, grade 3 increased direct bilirubin): 2 participants | electrocardiographic or vital sign abnormalities reported as AEs ([4]; single 30-mg oral doses): No clinically significant electrocardiographic or vital sign abnormalities | adverse events (grade 3/4, drug-related, serious, leading to discontinuation) ([4]; single 30-mg oral doses, fasted and fed, healthy adults): No grade 3/4 adverse events (AEs), drug‐related AEs, or AEs leading to discontinuation were reported; also recorded: no AEs or serious AEs that led to discontinuation of the study drug | dose proportionality of trough concentration [5]: increase in proportional to dose | dose proportionality of AUC and Cmax ([5]; dose increased from 30 to 60 mg, ref Supplemental Data): less‐than‐dose‐proportional | substrate for intestinal uptake transporters such as OATP [6]: not a substrate | metabolizing enzymes [7]: primarily metabolized by uridine diphosphate glucuronosyltransferase (UGT)1A1 | AUC(0-inf) ([8]; read-out: AUC0‐∞): 146 µg·h/mL | median time to peak plasma concentration (tmax) [8]: 2 h | plasma apparent terminal‐phase half‐life (t1/2) [8]: approximately 38.5 hours | Biopharmaceutics Drug Disposition Classification System class [9]: class 2 | passive permeability [9]: high | in vitro protein‐adjusted 90% inhibitory concentration [11]: 166 ng/mL | effect of rifampin on cabotegravir exposures [12]: significantly reduced

Structure (SMILES): Cc1nnc(C(=O)NC(C)(C)c2nc(C(=O)NCc3ccc(F)cc3)c(O)c(=O)n2C)o1 [Raltegravir]
increase in AUC from time 0 to 12 hours ([13]; raltegravir 400 mg twice daily with a high-fat meal): 2 fold | increase in AUC from time 0 to last observation ([13]; raltegravir 1200 mg (2 × 600 mg) once daily, following a high-fat meal): 1.9% | decrease in AUC from time 0 to last observation ([13]; raltegravir 1200 mg (2 × 600 mg) once daily, following a low-fat meal): 42%

Structure (SMILES): C[C@@H]1CCO[C@H]2Cn3cc(C(=O)NCc4ccc(F)cc4F)c(=O)c(O)c3C(=O)N12 [Dolutegravir]
increase in plasma AUC0‐∞ ([14]; single-dose dolutegravir 50 mg with high-fat meal): 66% | increase in plasma AUC0‐∞ ([14]; single-dose dolutegravir 50 mg with low-fat meal): 33% | increase in plasma AUC0‐∞ ([14]; single-dose dolutegravir 50 mg with moderate-fat meal): 41%
